Measured values: ChEMBL document CHEMBL5724801, “EUbOPEN Chemogenomics Library - Multiplex” (2024)
Values joined by “and” are separate entries in the source; they are usually repeats but may differ in a detail not shown here. Equal values may be shown once.

Assays:
[1] = tested on: U2OS; assay: Multiplex assay against U2OS; type: toxicity, cell-based; details: human
In short: (§1)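 Live cells were stained at seeding with Hoechst33342, BioTracker Green Microtubule Cytoskeleton Dye, MitoTracker Red and Annexin V Alexa Fluor 680, then imaged on a CQ1 microscope at 37°C and 5% CO2 after compound addition. CellPathfinder machine-learning gating split cells into Hoechst high-intensity objects or normal cells. Normal cells were split into healthy, pyknosed or fragmented nuclei, and pyknosed cells into mitotic or apoptotic. Tubulin, mitochondrial-mass and membrane-permeability phenotypes are per cents of healthy-nucleus cells.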

[2] = tested on: Fibroblast; assay: Multiplex assay against human fibroblast; type: toxicity, cell-based; in short: as §1
[3] = 24 h, 10 µM, compound concentration 10 uM
[4] = 48 h, 1 µM, compound concentration 1 uM
[5] = 48 h, 10 µM, compound concentration 10 uM
[6] = 12 h, 1 µM, compound concentration 1 uM
[7] = 12 h, 10 µM, compound concentration 10 uM
[8] = 24 h, 1 µM, compound concentration 1 uM

## O=C(O)C(F)(F)F.O=C1NC(=O)/C(=C/c2c[nH]c(=O)c(-c3ccc(N4CCNCC4)nc3)c2)S1
[1]; [3]
  Population Mitochondria Different-Phenotype (%): 0.21% and 4.57%
  Population Mitotic Cells (%): 59.38% and 42.11%
  Population Normal (%): 100%
  Population Pyknosed Nuclei (%): 6.19% and 8.37%
  Population Tubulin-Different-Phenotype (%): 1.49% and 0.51%
  Total Cell Count: 517 and 227
[1]; [4]
  Population Apoptotic (%): 51.47% and 41.86%
  Population Fragmented Nuclei (%): 2% and 1.49%
  Population Healthy Nuclei (%): 90.84% and 89.38%
  Population Hoechst High Intensity Objects (%): 0%
  Population Membrane Permeable-Phenotype (%): 0.93% and 3.09%
  Population Mitochondria Different-Phenotype (%): 0.12% and 2.14%
  Population Mitotic Cells (%): 48.53% and 58.14%
  Population Normal (%): 100%
  Population Pyknosed Nuclei (%): 7.16% and 9.13%
  Population Tubulin-Different-Phenotype (%): 1.04% and 1.66%
  Total Cell Count: 950 and 471
[1]; [5]
  Population Apoptotic (%): 38.82% and 45.95%
  Population Fragmented Nuclei (%): 2.93% and 2.98%
  Population Healthy Nuclei (%): 88.48% and 87.84%
  Population Hoechst High Intensity Objects (%): 0.1% and 0%
  Population Membrane Permeable-Phenotype (%): 1.48% and 3.39%
  Population Mitochondria Different-Phenotype (%): 0% and 1.98%
  Population Mitotic Cells (%): 61.18% and 54.05%
  Population Normal (%): 99.9% and 100%
  Population Pyknosed Nuclei (%): 8.59% and 9.18%
  Population Tubulin-Different-Phenotype (%): 0.68% and 1.69%
  Total Cell Count: 991 and 403
[2]; [6]
  Population Apoptotic (%): 11.76% and 21.95%
  Population Fragmented Nuclei (%): 12.02% and 8.21%
  Population Healthy Nuclei (%): 60.11% and 70.77%
  Population Hoechst High Intensity Objects (%): 0%
  Population Membrane Permeable-Phenotype (%): 3.64% and 0%
  Population Mitochondria Different-Phenotype (%): 8.18% and 7.25%
  Population Mitotic Cells (%): 88.24% and 78.05%
  Population Normal (%): 100%
  Population Pyknosed Nuclei (%): 27.87% and 21.03%
  Population Tubulin-Different-Phenotype (%): 8.18% and 12.32%
  Total Cell Count: 183 and 195
[2]; [7]
  Population Apoptotic (%): 13.51% and 16.13%
  Population Healthy Nuclei (%): 62.9% and 80.28%
  Population Hoechst High Intensity Objects (%): 0%
  Population Membrane Permeable-Phenotype (%): 5.98% and 3.51%
  Population Mitochondria Different-Phenotype (%): 4.27% and 11.7%
  Population Mitotic Cells (%): 86.49% and 83.87%
  Population Normal (%): 100%
  Population Pyknosed Nuclei (%): 19.89% and 14.55%
  Total Cell Count: 186 and 213
[2]; [8]
  Population Apoptotic (%): 10.42% and 17.86%
  Population Fragmented Nuclei (%): 12.43% and 7.25%
  Population Healthy Nuclei (%): 61.62% and 78.24%
  Population Hoechst High Intensity Objects (%): 0%
  Population Membrane Permeable-Phenotype (%): 4.39% and 3.97%
  Population Mitochondria Different-Phenotype (%): 4.39% and 9.27%
  Population Mitotic Cells (%): 89.58% and 82.14%
  Population Normal (%): 100%
  Population Pyknosed Nuclei (%): 25.95% and 14.51%
  Population Tubulin-Different-Phenotype (%): 10.53% and 16.56%
  Total Cell Count: 185 and 193
[2]; [3]
  Population Apoptotic (%): 24.24% and 20.59%
  Population Fragmented Nuclei (%): 13.83% and 5.22%
  Population Healthy Nuclei (%): 68.62% and 80%
  Population Hoechst High Intensity Objects (%): 0%
  Population Membrane Permeable-Phenotype (%): 3.88% and 1.09%
  Population Mitochondria Different-Phenotype (%): 4.65% and 6.52%
  Population Mitotic Cells (%): 75.76% and 79.41%
  Population Normal (%): 100%
  Population Pyknosed Nuclei (%): 17.55% and 14.78%
  Population Tubulin-Different-Phenotype (%): 10.85% and 20.11%
  Total Cell Count: 188 and 230
[2]; [4]
  Population Apoptotic (%): 26.32% and 27.27%
  Population Fragmented Nuclei (%): 10.5% and 6.53%
  Population Healthy Nuclei (%): 81.51% and 87.94%
  Population Hoechst High Intensity Objects (%): 0%
  Population Membrane Permeable-Phenotype (%): 1.03% and 1.71%
  Population Mitochondria Different-Phenotype (%): 8.76% and 5.71%
  Population Mitotic Cells (%): 73.68% and 72.73%
  Population Normal (%): 100%
  Population Pyknosed Nuclei (%): 7.98% and 5.53%
  Population Tubulin-Different-Phenotype (%): 6.7% and 18.86%
  Total Cell Count: 238 and 199
[2]; [5]
  Population Apoptotic (%): 50% and 55.56%
  Population Fragmented Nuclei (%): 7.94% and 3.6%
  Population Healthy Nuclei (%): 88.89% and 92.34%
  Population Hoechst High Intensity Objects (%): 0%
  Population Membrane Permeable-Phenotype (%): 1.19% and 1.46%
  Population Mitotic Cells (%): 50% and 44.44%
  Population Normal (%): 100%
  Population Pyknosed Nuclei (%): 3.17% and 4.05%
  Total Cell Count: 189 and 222
